A short description of series [1]: folding enthalpy; higher = less favourable; fluorescence melt of hairpins on a sequencing array, two-state fit. The conditions noted are these: sodium 0.088 M. The method in brief: (§1)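 Hairpins were imaged by Cy3 fluorescence on a sequenced MiSeq flow cell with annealed Cy3 and quencher oligos, in 50 mM Na-HEPES pH 8.0, 25 mM NaCl, in 2.5 °C steps up to 60 °C. Bootstrapped two-state fits of normalised signals gave melting temperature and folding enthalpy. Four replicates were combined by inverse variance, and fitted temperatures were raised by 9.35 °C to match UV melts.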

Series [2] can be described thus: melting temperature; fluorescence melt of hairpins on a sequencing array, two-state fit, raised by 9.35 °C to match UV melts. To be noted: sodium 0.088 M. The method in brief: as §1

On to GAACGGCGAAAGCCTTC (((.(((....)))))), for which the folding enthalpy in series [1] is -12.4 kcal/mol. In series [2], the Tm was found to be 39.3 °C.
The matching figures for GAACGGGAAACCGTTC ((((((....)))))): -37.1 kcal/mol and 62.8 °C.
For GAACGGGGAAACCCGTCC (.(((((....))))).), in that order: -11.7 kcal/mol and 42.5 °C.
On to GAACGGGGAAACTCGTTC (((((.(....).))))), for which the folding enthalpy in series [1] is -48.7 kcal/mol. Further, the Tm in series [2] worked out at 50.8 °C.
For GAACGTGGAAACACATTC (((.(((....))).))), in that order: -17.1 kcal/mol and 32.9 °C.
As to GAACGTGGAAACACGTCC (.(((((....))))).), the folding enthalpy in series [1] was -13.6 kcal/mol. Also, the Tm in series [2] stood at 41.3 °C.
As to GAACGTGGAAACGTGTTC ((((..(....)..)))), the folding enthalpy in series [1] was -14.9 kcal/mol. Moreover, the Tm in series [2] was 37.5 °C.
As to GAACTACGAAAGTATTTC (((.(((....))).))), the folding enthalpy in series [1] was -13.6 kcal/mol. For the same sequence, in series [2], the Tm is 32.7 °C.
GAACTCACGAAAGTGTTC (((..(((....)))))): the folding enthalpy in series [1] was -14.3 kcal/mol. Further, the Tm in series [2] is 29.2 °C.
Consider GAACTCCGAAAGGACTTC (((.(((....))).))), for which the folding enthalpy in series [1] is -19.5 kcal/mol. Further, the Tm in series [2] stood at 29.7 °C.
GAACTCGCGAAAGCGTTC (((..(((....)))))): the folding enthalpy in series [1] was -12.5 kcal/mol. For the same sequence, the Tm in series [2] stood at 27.4 °C.
The matching figures for GAACTGCGAAAGCATTC (((.(((....)))))): -11.7 kcal/mol and 30.9 °C.
Turning to GAACTGCGAAAGCATTTC (((.(((....))).))), the folding enthalpy in series [1] is -20.1 kcal/mol. Also, in series [2], the Tm stood at 38.7 °C.
With GAACTGGGAAACCAATTC (((.(((....))).))), the folding enthalpy in series [1] was -12.7 kcal/mol. Further, the Tm in series [2] turned out to be 29.2 °C.
For the sequence GAACTGGGAAACCAGCTC ((.((((....)))).)), in series [1], the folding enthalpy was -19.4 kcal/mol. In series [2], the Tm worked out at 38.5 °C.
On to GAACTTGGAAACGAGTTC (((((.(....).))))), for which, in series [1], the folding enthalpy was -38 kcal/mol. The Tm in series [2] came out at 44.2 °C.
For GAAGAACGAAAGTTATTC (((.(((....))).))), in that order: -31.6 kcal/mol and 42.5 °C.
For GAAGAACGAAAGTTTTC (((.(((....)))))), in that order: -12.6 kcal/mol and 24.9 °C.
For GAAGAAGGAAACTTCTTC (((((((....))))))), in that order: -48.8 kcal/mol and 50.6 °C.
Turning to GAAGACGAAAGTCACTTC ((((((....)))..))), the folding enthalpy in series [1] is -17.5 kcal/mol. Besides, the Tm in series [2] was found to be 35 °C.
The matching figures for GAAGACGAAAGTCATTC ((((((....))).))): -14.1 kcal/mol and 31.4 °C.
As for GAAGACGAAAGTCCCTTC ((((((....)))..))), in series [1], the folding enthalpy was -13.8 kcal/mol. In series [2], the Tm came to 30.8 °C.
As for GAAGACGAAAGTCCTTC ((((((....))).))), the folding enthalpy in series [1] was -20.8 kcal/mol. The Tm in series [2] turned out to be 39.2 °C.
As for GAAGACGAAAGTCGTTC ((((((....))).))), in series [1], the folding enthalpy was -12.3 kcal/mol. The Tm in series [2] turned out to be 37.9 °C.
Regarding GAAGACGAAAGTCTATTC ((((((....)))..))), the folding enthalpy in series [1] was -11.4 kcal/mol. The Tm in series [2] turned out to be 30.5 °C.
For GAAGACGAAAGTCTGTTC ((((((....)))..))), in that order: -13.7 kcal/mol and 40 °C.
Regarding GAAGACGAAAGTCTTTC ((((((....))).))), the folding enthalpy in series [1] was -13.1 kcal/mol. In addition, in series [2], the Tm is 48.1 °C.
The matching figures for GAAGACGAAAGTCTTTTC ((((((....)))..))): -13.4 kcal/mol and 47.1 °C.
GAAGACGGAAACGTCTTC (((((((....))))))): the folding enthalpy in series [1] is -41.5 kcal/mol. Besides, the Tm in series [2] came to 64.5 °C.
Take GAAGAGACGAAAGTCTTC (((..(((....)))))): the folding enthalpy in series [1] is -9.13 kcal/mol. Besides, in series [2], the Tm turned out to be 30.6 °C.
Turning to GAAGAGCGAAAGCTATTC (((.(((....))).))), in series [1], the folding enthalpy is -31 kcal/mol. In series [2], the Tm amounted to 50 °C.
Turning to GAAGAGCGAAAGCTTTTC (((.(((....))).))), the folding enthalpy in series [1] is -24.1 kcal/mol. Further, the Tm in series [2] came out at 44.7 °C.
In the case of GAAGAGGAAACTCTTC ((((((....)))))), in series [1], the folding enthalpy is -34.2 kcal/mol. In addition, in series [2], the Tm is 48.3 °C.
Regarding GAAGAGGCGAAAGCCTTC (((..(((....)))))), the folding enthalpy in series [1] is -8.73 kcal/mol. In addition, the Tm in series [2] was 33.2 °C.
For GAAGAGGGAAACCCCTTC ((((.((....)).)))), in that order: -21.2 kcal/mol and 35.7 °C.
Regarding GAAGATGCGAAAGCATTC (((..(((....)))))), the folding enthalpy in series [1] was -10.7 kcal/mol. The Tm in series [2] is 29.9 °C.
On to GAAGATGGAAACGTCTTC (((((.(....).))))), for which the folding enthalpy in series [1] is -33.9 kcal/mol. Moreover, the Tm in series [2] amounted to 43.2 °C.
GAAGCAGAAATGCTTC ((((((....)))))): the folding enthalpy in series [1] is -35.3 kcal/mol. In series [2], the Tm came to 54.5 °C.
The matching figures for GAAGCAGGAAACTGCTCC (.(((((....))))).): -12.6 kcal/mol and 41.3 °C.
On to GAAGCAGGAAACTGCTTC (((((((....))))))), for which the folding enthalpy in series [1] is -39.9 kcal/mol. In series [2], the Tm came out at 62.2 °C.
For the sequence GAAGCCGAAAGGCGATTC ((((((....)))..))), the folding enthalpy in series [1] was -14.9 kcal/mol. Also, the Tm in series [2] is 58 °C.
In the case of GAAGCCGAAAGGCGTTC ((((((....))).))), the folding enthalpy in series [1] is -8.99 kcal/mol. The Tm in series [2] is 46.7 °C.
Regarding GAAGCCGAAAGGCTATTC ((((((....)))..))), the folding enthalpy in series [1] is -8.63 kcal/mol. In addition, the Tm in series [2] amounted to 33.7 °C.
As to GAAGCCGAAAGGCTTTTC ((((((....)))..))), the folding enthalpy in series [1] was -12 kcal/mol. Further, in series [2], the Tm came to 54.7 °C.
Take GAAGCCGGAAACGGCCTC ((.((((....)))).)): the folding enthalpy in series [1] is -10 kcal/mol. Also, the Tm in series [2] stood at 39.2 °C.
For the sequence GAAGCGGGAAACCGTTTC (((.(((....))).))), the folding enthalpy in series [1] was -28.2 kcal/mol. The Tm in series [2] was 47.1 °C.
For GAAGCTGGAAACAACTTC ((((.((....)).)))), the folding enthalpy in series [1] is -24.2 kcal/mol. The Tm in series [2] was 34.9 °C.
As for GAAGCTGGAAACAGCTCC (.(((((....))))).), the folding enthalpy in series [1] was -13.7 kcal/mol. The Tm in series [2] was determined as 39 °C.
The matching figures for GAAGGAGCGAAAGCTTTC (((..(((....)))))): -9.13 kcal/mol and 28.4 °C.
On to GAAGGCCCGAAAGGGTTC (((..(((....)))))), for which the folding enthalpy in series [1] is -17.4 kcal/mol. Further, the Tm in series [2] was 25.5 °C.
GAAGGCCGAAAGGCTTC (((.(((....)))))): the folding enthalpy in series [1] was -15.6 kcal/mol. Also, in series [2], the Tm came to 48.7 °C.
Regarding GAAGGCGAAAGCCACTTC ((((((....)))..))), the folding enthalpy in series [1] was -13.1 kcal/mol. For the same sequence, in series [2], the Tm was determined as 40.6 °C.
The matching figures for GAAGGCGAAAGCCATTC ((((((....))).))): -10.4 kcal/mol and 39.7 °C.
On to GAAGGCGAAAGCCTATTC ((((((....)))..))), for which the folding enthalpy in series [1] was -8.36 kcal/mol. Besides, the Tm in series [2] was 32.1 °C.
For the sequence GAAGGCGAAAGCCTGTTC ((((((....)))..))), in series [1], the folding enthalpy is -9.93 kcal/mol. Moreover, the Tm in series [2] is 47.9 °C.
On to GAAGGCGAAAGCCTTTC ((((((....))).))), for which the folding enthalpy in series [1] is -10.6 kcal/mol. In addition, in series [2], the Tm turned out to be 53.7 °C.
For GAAGGCGAAAGCCTTTTC ((((((....)))..))), the folding enthalpy in series [1] is -11.1 kcal/mol. Besides, in series [2], the Tm was 51.3 °C.
In the case of GAAGGGGGAAACCCCTTC (((((((....))))))), the folding enthalpy in series [1] was -37 kcal/mol. Further, the Tm in series [2] stood at 61.5 °C.
In the case of GAAGGGGGAAACCCTTTC (((.(((....))).))), the folding enthalpy in series [1] is -18.7 kcal/mol. Also, the Tm in series [2] amounted to 41.1 °C.
On to GAAGGTGGAAACGCTTTC (((.(.(....).).))), for which the folding enthalpy in series [1] was -9.77 kcal/mol. Moreover, the Tm in series [2] was 24.2 °C.
In the case of GAAGTACGAAAGTATTC (((.(((....)))))), in series [1], the folding enthalpy was -10.4 kcal/mol. Besides, in series [2], the Tm came to 27.1 °C.
As to GAAGTAGCGAAAGCTTTC (((..(((....)))))), in series [1], the folding enthalpy is -9.46 kcal/mol. Moreover, the Tm in series [2] was 30.3 °C.
On to GAAGTCCGAAAGGAGTTC (((.(((....))).))), for which the folding enthalpy in series [1] was -33.7 kcal/mol. In addition, the Tm in series [2] is 55.2 °C.
As to GAAGTCGGAAACAACTTC (((((.(....).))))), the folding enthalpy in series [1] was -27.2 kcal/mol. The Tm in series [2] was determined as 33.4 °C.
As to GAAGTGGGAAACCACTTC (((((((....))))))), the folding enthalpy in series [1] was -45.4 kcal/mol. Further, the Tm in series [2] stood at 59.9 °C.
For the sequence GAATAACGAAAGTTTTC (((.(((....)))))), in series [1], the folding enthalpy is -13.7 kcal/mol. Moreover, the Tm in series [2] worked out at 29.7 °C.
As to GAATACCCGAAAGGGTTC (((..(((....)))))), the folding enthalpy in series [1] was -7.33 kcal/mol. The Tm in series [2] amounted to 33 °C.
On to GAATACGAAAGTATGTTC ((((((....)))..))), for which the folding enthalpy in series [1] is -14.2 kcal/mol. Further, the Tm in series [2] was determined as 32.3 °C.
The matching figures for GAATAGCGAAAGCTCTTC (((.(((....))).))): -19.4 kcal/mol and 38.7 °C.
The matching figures for GAATAGGGAAACCCATTC ((((.((....)).)))): -17.1 kcal/mol and 29.5 °C.
In the case of GAATATGGAAACATATTC (((((((....))))))), the folding enthalpy in series [1] is -35.1 kcal/mol. For the same sequence, the Tm in series [2] worked out at 48.1 °C.
The matching figures for GAATCAGAAATGATTC ((((((....)))))): -32.9 kcal/mol and 45.6 °C.
Take GAATCAGGAAACTGATTC (((((((....))))))): in series [1], the folding enthalpy is -42.6 kcal/mol. The Tm in series [2] came out at 55.8 °C.

Values taken from the array DNA melting data of Ke et al. (doi:10.1101/2024.01.08.574731).
